Laboratory results as given in ChEMBL document CHEMBL2401667, “Synthesis of N-substituted acyclic β-amino acids and their investigation as GABA uptake inhibitors” (Eur J Med Chem, 2013).

How the values were obtained:
[1] = molecular target: Sodium- and chloride-dependent GABA transporter 1 (Homo sapiens, UniProt P30531); assay: Inhibition of GABA uptake at GAT-1 (unknown origin)
[2] = molecular target: Sodium- and chloride-dependent GABA transporter 1 (Mus musculus, UniProt P31648); assay: Inhibition of GABA uptake at murine GAT-1 expressed in HEK293 cells; assay type: cell-based
GABA transporter 2 = molecular target: T1, GABA transporter 2 (Mus musculus, UniProt P31651); assay: Inhibition of GABA uptake at murine BGT-1 expressed in HEK293 cells; assay type: cell-based
T1 sequence (P31651 whole entry): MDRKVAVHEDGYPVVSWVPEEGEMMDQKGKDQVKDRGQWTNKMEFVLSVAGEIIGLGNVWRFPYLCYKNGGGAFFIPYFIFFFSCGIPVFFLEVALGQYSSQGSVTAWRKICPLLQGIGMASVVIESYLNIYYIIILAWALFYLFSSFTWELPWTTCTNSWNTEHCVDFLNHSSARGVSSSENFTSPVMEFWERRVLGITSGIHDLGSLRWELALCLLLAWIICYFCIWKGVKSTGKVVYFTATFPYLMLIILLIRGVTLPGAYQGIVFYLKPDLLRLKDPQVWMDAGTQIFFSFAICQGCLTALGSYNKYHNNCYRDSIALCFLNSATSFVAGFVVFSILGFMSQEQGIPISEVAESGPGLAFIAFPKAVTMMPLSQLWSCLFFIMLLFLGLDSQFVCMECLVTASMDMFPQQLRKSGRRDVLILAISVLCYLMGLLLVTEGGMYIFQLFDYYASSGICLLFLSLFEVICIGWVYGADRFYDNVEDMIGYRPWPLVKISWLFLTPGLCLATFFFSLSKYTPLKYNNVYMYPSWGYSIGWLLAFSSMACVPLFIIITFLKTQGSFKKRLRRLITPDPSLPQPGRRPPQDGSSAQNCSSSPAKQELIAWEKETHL

[3] = Inhibition of GABA uptake at GAT-1 in porcine frontal cortex P2B fraction; assay type: tissue-based, Sus scrofa
Method in brief: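 Uptake assay on a P2B membrane preparation from porcine frontal cortex, which predominantly addresses the GAT1 subtype.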

[4] = Inhibition of GABA uptake at GAT-3 in porcine brain stem P2C fraction; parameters: species or system Sus scrofa
Method in brief: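 Uptake assay on a P2C membrane preparation from porcine brainstem, which predominantly addresses the GAT3 subtype.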

[5] = molecular target: T2, GABA transporter 3 (Mus musculus) (UniProt P31649); assay: Remaining GABA uptake at murine GAT-2 expressed in HEK293 cells at 100 uM relative to control
T2 sequence (whole entry): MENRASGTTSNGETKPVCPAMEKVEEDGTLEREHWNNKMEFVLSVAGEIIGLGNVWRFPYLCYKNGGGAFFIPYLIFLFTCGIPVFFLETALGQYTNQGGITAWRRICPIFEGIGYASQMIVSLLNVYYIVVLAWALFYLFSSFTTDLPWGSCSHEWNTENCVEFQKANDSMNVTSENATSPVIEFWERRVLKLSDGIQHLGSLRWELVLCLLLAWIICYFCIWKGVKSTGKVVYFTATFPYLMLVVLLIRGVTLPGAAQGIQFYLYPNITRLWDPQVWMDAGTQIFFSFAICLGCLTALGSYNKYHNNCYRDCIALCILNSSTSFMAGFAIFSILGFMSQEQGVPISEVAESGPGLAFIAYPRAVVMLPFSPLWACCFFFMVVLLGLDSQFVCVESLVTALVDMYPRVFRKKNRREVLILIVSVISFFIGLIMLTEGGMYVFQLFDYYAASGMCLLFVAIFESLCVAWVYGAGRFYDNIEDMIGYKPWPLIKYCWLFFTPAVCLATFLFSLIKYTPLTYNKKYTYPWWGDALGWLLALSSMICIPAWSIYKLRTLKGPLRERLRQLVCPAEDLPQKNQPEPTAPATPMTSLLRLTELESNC

[6] = molecular target: T3, GABA transporter 2 (Mus musculus) (UniProt P31651); assay: Remaining GABA uptake at murine BGT-1 expressed in HEK293 cells at 100 uM relative to control
T3 sequence (whole entry): T1 sequence (P31651 whole entry)

[7] = molecular target: Sodium- and chloride-dependent GABA transporter 1 (Mus musculus) (UniProt P31648); assay: Remaining GABA uptake at murine GAT-1 expressed in HEK293 cells at 100 uM relative to control
GABA transporter 4 = molecular target: T4, GABA transporter 4 (Mus musculus, UniProt P31650); assay: Inhibition of GABA uptake at murine GAT-3 expressed in HEK293 cells; assay type: cell-based
T4 sequence (P31650 whole entry): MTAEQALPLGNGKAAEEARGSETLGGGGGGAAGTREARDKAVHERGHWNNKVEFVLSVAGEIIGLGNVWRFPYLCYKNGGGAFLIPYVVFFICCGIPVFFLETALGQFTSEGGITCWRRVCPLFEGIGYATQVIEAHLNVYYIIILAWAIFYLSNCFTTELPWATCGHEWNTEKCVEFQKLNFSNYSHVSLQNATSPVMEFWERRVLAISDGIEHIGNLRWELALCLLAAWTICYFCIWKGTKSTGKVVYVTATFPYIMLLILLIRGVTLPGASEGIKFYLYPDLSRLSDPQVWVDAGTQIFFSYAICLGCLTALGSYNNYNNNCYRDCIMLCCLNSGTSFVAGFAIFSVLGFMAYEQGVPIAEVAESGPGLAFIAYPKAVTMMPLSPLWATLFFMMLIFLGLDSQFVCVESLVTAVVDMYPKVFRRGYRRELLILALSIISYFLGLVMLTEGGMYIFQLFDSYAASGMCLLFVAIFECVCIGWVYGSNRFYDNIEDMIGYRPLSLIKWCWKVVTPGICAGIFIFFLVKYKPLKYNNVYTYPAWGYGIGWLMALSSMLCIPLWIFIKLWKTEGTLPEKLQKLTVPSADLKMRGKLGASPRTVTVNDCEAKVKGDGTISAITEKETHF

GABA transporter 3 = molecular target: T5, GABA transporter 3 (Mus musculus, UniProt P31649); assay: Inhibition of GABA uptake at murine GAT-2 expressed in HEK293 cells; assay type: cell-based
T5 sequence (P31649 whole entry): T2 sequence (whole entry)

[8] = molecular target: T3, GABA transporter 2 (Mus musculus); assay: Remaining GABA uptake at murine BGT-1 expressed in HEK293 cells at 1 mM relative to control

Sodium- and chloride-dependent GABA transporter 1 (Homo sapiens, UniProt P30531), sequence (P30531 whole entry): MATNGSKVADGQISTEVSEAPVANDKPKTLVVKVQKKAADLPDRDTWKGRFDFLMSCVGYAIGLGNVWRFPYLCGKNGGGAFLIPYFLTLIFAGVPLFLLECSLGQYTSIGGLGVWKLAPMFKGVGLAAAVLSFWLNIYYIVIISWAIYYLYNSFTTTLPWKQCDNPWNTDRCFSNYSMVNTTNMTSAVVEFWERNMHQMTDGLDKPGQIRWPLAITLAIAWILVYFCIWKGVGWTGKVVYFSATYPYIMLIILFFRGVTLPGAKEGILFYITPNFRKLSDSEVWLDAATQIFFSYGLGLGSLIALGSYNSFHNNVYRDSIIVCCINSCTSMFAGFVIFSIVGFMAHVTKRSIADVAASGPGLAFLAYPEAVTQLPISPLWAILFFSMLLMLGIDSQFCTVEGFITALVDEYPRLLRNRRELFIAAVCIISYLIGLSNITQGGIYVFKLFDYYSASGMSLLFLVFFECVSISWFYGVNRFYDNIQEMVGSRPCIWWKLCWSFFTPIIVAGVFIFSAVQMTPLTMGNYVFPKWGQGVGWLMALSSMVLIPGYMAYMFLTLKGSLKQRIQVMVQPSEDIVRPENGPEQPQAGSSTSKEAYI

SMILES | IC50 [2] [µM] | remaining GABA uptake [5] [%] | remaining GABA uptake [6] [%] | IC50 (GABA transporter 4) [µM] | other results
O=C(O)[C@@H]1CCCN(CCOCCN2c3ccccc3CCc3ccccc32)C1 | – | – | – | – | IC50 [1]: 39.8 µM
O=C(O)[C@@H]1CCCN(CCOCCN2c3ccccc3Sc3ccccc32)C1 | – | – | – | – | IC50 [1]: 0.309 µM
O=C(O)[C@@H]1CCCN(CCOCCN2c3ccccc3C=Cc3ccccc32)C1 | – | – | – | – | IC50 [1]: 0.646 µM
COc1ccc(C(/C=C/CN2CCC[C@H](C(=O)O)C2)(c2ccc(OC)cc2)c2ccc(OC)cc2)cc1 | 39.8 | – | – | – | IC50 (GABA transporter 2): 38 µM
Cl.O=C(O)CCNCCC=C(c1ccccc1)c1ccccc1 | – | – | – | – | pIC50 [3]: 3.94; pIC50 [4]: 3.36
O=C(O)CCNCCOCCN1c2ccccc2CCc2ccccc21 | 20.4 | 55 | 85 | – | –
O=C(O)CCNCCOCCN1c2ccccc2Sc2ccccc21 | 35.5 | 50 | 88 | – | –
COc1ccc(C(OCCNCCC(=O)O)(c2ccc(OC)cc2)c2ccc(OC)cc2)cc1 | – | 40 | 55 | 42.7 | remaining GABA uptake [7]: 57%
COc1ccc(C(OCCN2CCC[C@H](C(=O)O)C2)(c2ccc(OC)cc2)c2ccc(OC)cc2)cc1 | – | – | – | – | IC50 (GABA transporter 2): 30.9 µM
COc1ccc(C(/C=C/CNCCC(=O)O)(c2ccc(OC)cc2)c2ccc(OC)cc2)cc1 | – | 94 | 47 | – | remaining GABA uptake [7]: 77%
O=C(O)CCNCCOCCN1c2ccccc2C=Cc2ccccc21 | – | 87 | 85 | – | remaining GABA uptake [7]: 56%
CC(N)CC(=O)O (racemic) | 50.1 | – | – | 83.2 | IC50 (GABA transporter 3): 46.8 µM; IC50 (GABA transporter 2): 813 µM
CC(CC(=O)O)NCCC=C(c1ccccc1)c1ccccc1 (racemic) | 4.57 | 82 | 86 | – | –
CC(CC(=O)O)NCCOCCN1c2ccccc2CCc2ccccc21 (racemic) | 13.2 | – | – | 339 | IC50 (GABA transporter 3): 214 µM; remaining GABA uptake [8]: 69%
CC(CC(=O)O)NCCOCCN1c2ccccc2C=Cc2ccccc21 (racemic) | 17.4 | 84 | 82 | – | –
CC(CC(=O)O)NCCOCCN1c2ccccc2Sc2ccccc21 (racemic) | 8.71 | – | 74 | – | IC50 (GABA transporter 3): 40.7 µM
COc1ccc(C(OCCNC(C)CC(=O)O)(c2ccc(OC)cc2)c2ccc(OC)cc2)cc1 (racemic) | – | 48 | 73 | 33.9 | remaining GABA uptake [7]: 114%
COc1ccc(C(/C=C/CNC(C)CC(=O)O)(c2ccc(OC)cc2)c2ccc(OC)cc2)cc1 (racemic) | – | – | 47 | 60.3 | IC50 (GABA transporter 3): 63.1 µM; remaining GABA uptake [7]: 52%
NCCC(=O)O [BETA-ALANINE] | 2820 | – | – | 34.7 | IC50 (GABA transporter 3): 21.9 µM; IC50 (GABA transporter 2): 331 µM
